An excerpt weighted towards active compounds, which were near 4.6% of everything screened.
DSG3 Ab inh: inhibitors of pemphigus antibody binding to DSG3, primary screen, biochemical, bead-based, flow cytometry, scFv-GFP | DSG3-coupled beads, scFv-anti-DSG3-GFP binding; active compounds read low | hit rate 0.48% among 310,000 | binding (percent of control), % at 10 µM | Desmoglein-3 (Homo sapiens), P32926;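 active = binding more than 3 SD below its plate's average and above zero; inconclusive = below that plate limit but binding exactly zero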;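 note: hits lower antibody fragment binding to DSG3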
Arr AP2 block: inhibitors of beta-arrestin/AP2 binding, primary screen, biochemical, GPCR trafficking, flow cytometry. AID 504490, 2011. inhibition, % at 10 µM. beta-arrestin 1 C-terminal peptide binding to AP2 beta2-adaptin appendage (human). hit rate 0.31% among 340,000. FITC-arrestin peptide / GST-AP2 beads; AP2 beta2 appendage carries R879A mutation;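 active = inhibition above a set limit, near 3 SD of compounds lacking own fluorescence, cut at about 54% in these data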
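system = GST-tagged AP2 beta2-adaptin appendage (R879A) on 4 µm glutathione beads | reagent = FITC-labelled arrestin peptide probe, 50 nM final | schedule = compound with beads 12 min RT, then probe 1 h RT | signal = HyperCyt-sampled flow cytometry, FL1 channel, ex 488/em 535 nm | read-out = percent response from loss of bead-bound FITC fluorescence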
NALP1 yeast inh: NALP1 inflammasome inhibitors in reconstituted yeast, colorimetric, S. cerevisiae, triplicate retest. S. cerevisiae NALP1/ASC/caspase-1 growth, X-gal OD620, 72 h. inhibition, % at 10 µM. hit rate 0.61% among 280,000; in the data active = inhibition mostly above about 24%, no sharp cut-off; inactive = mostly below about 32%
PolyA inhibitor: polyadenylation inhibitors in yeast reporter cells, primary screen, luminescence, S. cerevisiae | hit rate 0.02% among 300,000 | activity score, % at 12 µM | S. cerevisiae SKY197-pL101 polyadenylation reporter, beta-gal luminescence; efflux-impaired pdr1/pdr3 knockout yeast; score 100 = 6 SD above DMSO;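 active = lowest replicate activity score at least 50, where 100 means six control SD above control mean; inconclusive = lowest score under 50 but half or more replicates reach 50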;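 note: yeast exposed to compound for 9 h at 30 °C; higher score means more reporter readthrough which indicates perturbed polyadenylation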
ALR H2O2 inh: inhibitors of human ALR sulfhydryl oxidase, primary screen, biochemical, H2O2 detection, HRP-luminol luminescence, single point; FAD-linked sulfhydryl oxidase ALR (Homo sapiens), P55789; purified ALR, DTT oxidation; hit rate 3.8% among 290,000; inhibition, % (concentration not given with the values);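 active = mean replicate inhibition above about 79%, with every replicate also reaching it, limit read from the data; inconclusive = only one of the two criteria met; inactive = mean below limit and not every replicate reaching it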
Target sequence (P55789 whole entry, looked up): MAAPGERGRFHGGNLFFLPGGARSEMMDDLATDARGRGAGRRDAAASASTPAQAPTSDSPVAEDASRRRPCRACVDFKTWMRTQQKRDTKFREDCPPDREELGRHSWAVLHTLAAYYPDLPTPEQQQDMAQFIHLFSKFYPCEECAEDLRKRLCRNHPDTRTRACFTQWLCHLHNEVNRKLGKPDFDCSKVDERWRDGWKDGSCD
NLRP3 yeast inh: NALP3 inflammasome inhibitors in reconstituted yeast, primary screen, luminescence, uHTS | AID 2825, 2010 | inhibition, % at 10 µM | hit rate 0.39% among 330,000 | Yeast reconstituted NLRP3/ASC/caspase-1, beta-gal luminescence, 24 h;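 active = inhibition of 50% or more; inactive = inhibition below 50%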
A number is an active result.

`O=C(Nc1ccc(N2CCCC2)cc1)C(Cl)c1ccccc1` (stereo unspecified) gave DSG3 Ab inh inactive, Arr AP2 block inactive, NALP1 yeast inh inactive, PolyA inhibitor inactive, ALR H2O2 inh 98 and NLRP3 yeast inh inactive.
COc1ccc(C(=O)CSc2cc(C)nc3nc(C)nn23)cc1OC was read as DSG3 Ab inh inactive, Arr AP2 block inactive, NALP1 yeast inh inactive, PolyA inhibitor inactive, ALR H2O2 inh 98.4 and NLRP3 yeast inh inactive.
For Cc1nn2cc(-c3ccc(N)cc3)nc2s1 the results were DSG3 Ab inh inactive, Arr AP2 block inactive, NALP1 yeast inh inactive, PolyA inhibitor inactive, ALR H2O2 inh 98 and NLRP3 yeast inh inactive.
For OC(COc1ccccc1Cl)CN1CCN(CC(O)COc2ccccc2Cl)CC1 (stereo unspecified) the results were DSG3 Ab inh inactive, Arr AP2 block inactive, NALP1 yeast inh inactive, PolyA inhibitor inactive, ALR H2O2 inh inactive and NLRP3 yeast inh inactive.
`CC(C)CNC(=O)c1ccccc1NC(=O)CN(c1ccccc1)S(=O)(=O)N(C)C` gave DSG3 Ab inh 54, Arr AP2 block inactive, NALP1 yeast inh inactive, PolyA inhibitor inactive, ALR H2O2 inh inactive and NLRP3 yeast inh inactive.
`Cc1cc(NC(=O)CSc2nccn2-c2ccc(F)cc2)no1` gave DSG3 Ab inh inactive, Arr AP2 block inactive, NALP1 yeast inh inactive, PolyA inhibitor inactive, ALR H2O2 inh inactive and NLRP3 yeast inh inactive.
O=C1N[C@@H](Cc2cn(S(=O)(=O)c3c(F)c(F)c(F)c(F)c3F)c3ccccc23)C(=O)N[C@H]1Cc1ccccc1 was read as PolyA inhibitor inactive, ALR H2O2 inh inactive and NLRP3 yeast inh inactive.
Screening CNC(=O)Nc1cccc(-c2cc(-c3c(Cl)cccc3Cl)no2)c1 returned Arr AP2 block inactive, NALP1 yeast inh inactive, PolyA inhibitor inactive, ALR H2O2 inh inactive and NLRP3 yeast inh inactive.
For CC1=C(C(=O)N2CCOCC2)CC(CC(=O)NC(c2ccccc2)c2ccccc2)C(=O)N1Cc1ccc(F)cc1 (stereo unspecified) the results were DSG3 Ab inh inactive.
Screening COc1ccc(NC(=O)COc2ccccc2Cc2ccccc2)cc1S(=O)(=O)N1CCOCC1 returned DSG3 Ab inh inactive, Arr AP2 block inactive and NLRP3 yeast inh inactive.
Screening CC(=O)NC(CC(=O)NC1CCCc2ccccc21)c1ccccc1 (stereo unspecified) returned DSG3 Ab inh inactive, Arr AP2 block inactive, NALP1 yeast inh inactive, PolyA inhibitor inactive, ALR H2O2 inh inactive and NLRP3 yeast inh inactive.
For CCCC(=O)NCc1nc2ccccc2n1CC(=O)c1ccccc1 the results were DSG3 Ab inh inactive, Arr AP2 block inactive, NALP1 yeast inh inactive, PolyA inhibitor inactive, ALR H2O2 inh inactive and NLRP3 yeast inh inactive.
`CC(C)(C)C(=O)COC(=O)c1ccccc1O` gave DSG3 Ab inh inactive, Arr AP2 block inactive, NALP1 yeast inh 37, PolyA inhibitor inactive, ALR H2O2 inh inactive and NLRP3 yeast inh inactive.
O=C(c1ccccc1)N1CCC(=O)N1c1ccccc1 was read as DSG3 Ab inh inactive, Arr AP2 block inactive, NALP1 yeast inh inactive, PolyA inhibitor inactive, ALR H2O2 inh inactive and NLRP3 yeast inh inactive.
CCCCSc1nc(O)c(C2OC(=O)c3c2ccc(OC)c3OC)c(=O)n1C (stereo unspecified) was read as DSG3 Ab inh inactive, Arr AP2 block inactive, PolyA inhibitor inconclusive, ALR H2O2 inh inconclusive and NLRP3 yeast inh inactive.
`Cc1cc2ccccc2n1CCNC(=O)c1cccs1` gave DSG3 Ab inh 61.3, Arr AP2 block inactive, PolyA inhibitor inactive, ALR H2O2 inh inactive and NLRP3 yeast inh inactive.
COc1ccccc1NC(=O)CSc1nc(SC)ns1 was read as Arr AP2 block inactive, NALP1 yeast inh inactive, PolyA inhibitor inactive, ALR H2O2 inh 85 and NLRP3 yeast inh inactive.
`O=c1o[nH]c(-c2ccccc2)c1-c1ccccc1` gave DSG3 Ab inh inactive, Arr AP2 block inactive, PolyA inhibitor inactive, ALR H2O2 inh 89 and NLRP3 yeast inh inactive.
`COCc1cc(C)nc(SCc2ccc(Br)cc2)c1C#N` gave DSG3 Ab inh inactive, Arr AP2 block inactive, PolyA inhibitor inactive, ALR H2O2 inh inactive and NLRP3 yeast inh inactive.
For Cc1c(CCOC(=O)CC23CC4CC(CC(C4)C2)C3)sc[n+]1CC(=O)c1ccccc1 the results were DSG3 Ab inh inactive, Arr AP2 block inactive, NALP1 yeast inh 35, PolyA inhibitor inactive, ALR H2O2 inh inactive and NLRP3 yeast inh inactive.
CN(C)S(=O)(=O)c1ccc(Cl)c(NC(=O)CN2CCCC2)c1 was read as DSG3 Ab inh inactive, Arr AP2 block inactive, NALP1 yeast inh inactive, PolyA inhibitor inactive, ALR H2O2 inh inactive and NLRP3 yeast inh inactive.
For Cn1c(=O)[nH]c(=O)c2c1[nH]c(=S)n2Cc1ccc(Cl)cc1 the results were DSG3 Ab inh inactive, Arr AP2 block inactive, NALP1 yeast inh inactive, PolyA inhibitor inactive, ALR H2O2 inh 99 and NLRP3 yeast inh inactive.
CCCCCN(C(=O)CCC(=O)OCCOc1cccc(C)c1)c1c(N)n(CCCC)c(=O)[nH]c1=O was read as DSG3 Ab inh inactive, Arr AP2 block inactive, PolyA inhibitor inactive, ALR H2O2 inh inactive and NLRP3 yeast inh inactive.
`Cc1ccccc1C(=O)Nc1ccc(N2CCCC2)cc1` gave DSG3 Ab inh inactive, Arr AP2 block inactive, NALP1 yeast inh inactive, PolyA inhibitor inactive, ALR H2O2 inh 92 and NLRP3 yeast inh inactive.
`CC(=O)N1CCN(c2ccc(NCc3ccccc3)cc2)CC1` gave DSG3 Ab inh inactive, Arr AP2 block inactive, NALP1 yeast inh inactive, PolyA inhibitor inactive, ALR H2O2 inh 99 and NLRP3 yeast inh inactive.
For CC(C)(C)CNC(=O)[C@]1(C)CCC[C@@]2(C)C3CC[C@@]4(C)C[C@]3(CCC21)CC4=O (stereo partly specified) the results were DSG3 Ab inh inactive, Arr AP2 block inactive, ALR H2O2 inh inactive and NLRP3 yeast inh inactive.
CC(C)CC[n+]1ccccc1/C=C/c1ccc(N(C)C)cc1 was read as DSG3 Ab inh inactive, Arr AP2 block inactive, NALP1 yeast inh inactive, PolyA inhibitor inactive, ALR H2O2 inh 99 and NLRP3 yeast inh inactive.
`COc1ccccc1N(Cc1ccccc1)S(=O)(=O)c1cccc(C(=O)Nc2ccc(C)cn2)c1` gave DSG3 Ab inh inactive, Arr AP2 block inactive, PolyA inhibitor inactive, ALR H2O2 inh inactive and NLRP3 yeast inh inactive.
Screening c1ccc2c(Nc3ccc4c(c3)OCCO4)c3c(nc2c1)CCC3 returned DSG3 Ab inh inactive, Arr AP2 block inactive, NALP1 yeast inh inactive, PolyA inhibitor inactive, ALR H2O2 inh 80 and NLRP3 yeast inh inactive.
COc1ccc(NC(=O)CSCC(=O)Nc2cc(Cl)ccc2N2CCCC2)cc1 was read as DSG3 Ab inh inactive, Arr AP2 block inactive, NALP1 yeast inh inactive, PolyA inhibitor inactive, ALR H2O2 inh 98.6 and NLRP3 yeast inh inactive.

Compound activity from PubChem.
